{"data": "Assay results pooled from the literature", "observed": "cell growth or viability", "note": "Lines come from different studies, so protocols differ."}
{"SMILES": "O=C(CSc1nc2ccccc2s1)N/N=C/c1ccc(OCC(=O)Nc2cccc(Cl)c2)cc1", "cell line": "Z-138", "technique": "MTS", "time": "72 h", "IC50 [nM]": "> 100000"}
{"SMILES": "CONC(=O)c1cccc2c1cc(C)n2-c1nc2c(c(NCc3ccccc3)n1)CCCN2", "cell line": "BXPC-3", "time": "72 h", "IC50 [nM]": 1400}
{"SMILES": "FC(F)(F)c1ccc(-c2cc(COc3cc(C(F)(F)F)nc4ccccc34)on2)cc1", "cell line": "Z-138", "technique": "MTS", "time": "72 h", "IC50 [nM]": "> 100000"}
{"SMILES": "O=C(CSc1nc2ccccc2s1)N/N=C/c1ccc(OCC(=O)Nc2ccc([N+](=O)[O-])cc2)cc1", "cell line": "Z-138", "technique": "MTS", "time": "72 h", "IC50 [nM]": 3750}
{"SMILES": "Cc1cc2c(C(=O)O)cccc2n1-c1nc2c(c(NCc3ccccc3)n1)CCCN2", "cell line": "ARP-1", "time": "72 h", "IC50 [nM]": 900}
{"SMILES": "FC(F)(F)c1cc(OCc2cc(-c3ccc(Cl)cc3Cl)no2)c2ccccc2n1", "cell line": "Z-138", "technique": "MTS", "time": "72 h", "IC50 [nM]": "> 100000"}
{"SMILES": "Cc1ccc(CN2C(=O)C(=Nc3cccc(Cl)c3)c3ccccc32)cc1", "cell line": "B16", "technique": "MTT", "time": "48 h", "IC50 [nM]": 1490}
{"SMILES": "Cc1nc(Nc2ncc(C(=O)Nc3c(C)cccc3Cl)s2)cc(N2CC[C@H](O)C2)n1", "cell line": "Granta-519", "technique": "ATP luminescence", "time": "72 h", "IC50 [nM]": "> 10000"}
{"SMILES": "Cc1nn(-c2ccc(S(=O)(=O)N3CCN(C)CC3)cc2)c2nn3nnnc3nc12", "cell line": "DLD-1", "technique": "MTT", "IC50 [nM]": 80}
{"SMILES": "O=c1cc(OCc2cc(-c3ccc(Cl)cc3Cl)no2)c2ccccc2o1", "cell line": "Z-138", "technique": "MTS", "time": "72 h", "IC50 [nM]": "> 100000"}
{"SMILES": "COc1cccc2c1C(=O)c1c(O)c3c(c(O)c1C2=O)C[C@@](O)(C(=O)CO)C[C@@H]3O[C@H]1C[C@H](N)[C@H](O)[C@H](C)O1", "cell line": "BXPC-3", "time": "96 h", "IC50 [nM]": 124}
{"SMILES": "O=C1C(=Nc2ccc(Cl)cc2Br)c2ccccc2N1Cc1ccc([N+](=O)[O-])cc1", "cell line": "B16", "technique": "MTT", "time": "48 h", "IC50 [nM]": 2140}
{"SMILES": "O=C(CSc1nc2ccccc2s1)N/N=C/c1ccc(OCC(=O)Nc2cccc([N+](=O)[O-])c2)cc1", "cell line": "Z-138", "technique": "MTS", "time": "72 h", "IC50 [nM]": "> 100000"}
{"SMILES": "O=C1C(=Nc2ccccc2I)c2ccccc2N1Cc1ccc(Br)cc1", "cell line": "B16", "technique": "MTT", "time": "48 h", "IC50 [nM]": 15200}
{"SMILES": "FC(F)(F)c1cc(OCc2cc(-c3ccccn3)no2)c2ccccc2n1", "cell line": "Z-138", "technique": "MTS", "time": "72 h", "IC50 [nM]": "> 100000"}
{"SMILES": "CC(C)c1cccc(C(C)C)c1N=C1C(=O)Nc2ccccc21", "cell line": "B16", "technique": "MTT", "time": "48 h", "IC50 [nM]": 6880}
{"SMILES": "Cc1cc2c(C(N)=O)cccc2n1-c1nc2c(c(NCc3ccccc3)n1)CCCN2", "cell line": "ARP-1", "time": "72 h", "IC50 [nM]": 1300}
{"SMILES": "Cc1ccc(CN2C(=O)C(=Nc3cccc(C)c3)c3ccccc32)cc1", "cell line": "B16", "technique": "MTT", "time": "48 h", "IC50 [nM]": 440}
{"SMILES": "N/C(=N\\O)c1ccc(-c2cc(CNc3cccc4cccnc34)on2)cc1", "cell line": "Z-138", "technique": "MTS", "time": "72 h", "IC50 [nM]": 2100}
{"SMILES": "CCc1ccc(N=C2C(=O)Nc3ccccc32)cc1", "cell line": "B16", "technique": "MTT", "time": "48 h", "IC50 [nM]": 37300}
{"SMILES": "N#Cc1ccc(-c2cc(CNc3cccc4cccnc34)on2)cc1", "cell line": "Z-138", "technique": "MTS", "time": "72 h", "IC50 [nM]": 10800}
